Experimental data published in article PMC3835248 (Journal of the American Heart Association: Cardiovascular …, 2013).
Entries after “also recorded” stand apart in the source; their conditions may differ. Each block holds one compound with its values, some of them ahead of it.

How the values were obtained:
IκBα = experiment: Half-life of endogenous IκBα in Jurkat T cells; format: cell-based, human; conditions: 1 μmol/L 30 minutes before cycloheximide, PMA/Iono-stimulated Jurkat
How it was run: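 Jurkat T cells given cycloheximide 10 μg/mL. 30 min later, left unstimulated or given PMA 5 nmol/L plus ionomycin 2 μmol/L. Parallel samples had epoxomicin 1 μmol/L 30 min before cycloheximide. Cells sampled at […]; two-step hypotonic NP-40/0.45 mol/L NaCl lysates. Infrared quantitative immunoblot; signal normalised to β-actin, expressed as % of t0; mean±SD of ≥3 experiments.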

importins α = experiment: Competition of biotinylated peptides with native auto-inhibitory regions; format: binding, human; conditions: biotinylated peptide, Jurkat lysate, pull-down
How it was run: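 Biotinylated peptides of importin α1, α3, α4, α5 and α7 auto-inhibitory regions, with biotinylated NLS and mutant NLS peptides, each added separately to whole-cell lysate of Jurkat T cells. Per pull-down protocol: 10 nmols peptide, lysate 1.5 mg/mL total protein, overnight. Complexes captured on streptavidin beads; importins detected by immunoblot.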

GST-tagged Imp α5 ΔIBB = GST-tagged Imp α5 ΔIBB (Homo sapiens, UniProt P52294); experiment: Bio-Layer Interferometry; format: binding
Sequence of GST-tagged Imp α5 ΔIBB (P52294 101-538 limits assumed, stated change not applied): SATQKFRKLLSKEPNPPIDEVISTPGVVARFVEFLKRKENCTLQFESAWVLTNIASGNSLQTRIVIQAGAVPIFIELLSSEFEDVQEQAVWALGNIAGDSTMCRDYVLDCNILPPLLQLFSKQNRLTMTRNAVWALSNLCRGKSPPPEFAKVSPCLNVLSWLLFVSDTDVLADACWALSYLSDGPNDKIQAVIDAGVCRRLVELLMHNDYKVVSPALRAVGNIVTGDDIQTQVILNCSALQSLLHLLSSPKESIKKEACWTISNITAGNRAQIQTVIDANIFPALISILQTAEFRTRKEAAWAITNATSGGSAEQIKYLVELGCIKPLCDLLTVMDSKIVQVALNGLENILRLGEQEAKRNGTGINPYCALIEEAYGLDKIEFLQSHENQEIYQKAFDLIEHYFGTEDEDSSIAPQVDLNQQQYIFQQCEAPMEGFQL
How it was run: (§1)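 Human importin α1 or α5 lacking the importin-β-binding domain (aa 1-100), GST-tagged, expressed in E. coli BL21(DE3)-RIL as inclusion bodies. Refolded, GST-affinity purified and dialysed into pH 7.0 "intracellular" buffer. Biotinylated peptide (5 nmol/L) loaded on streptavidin biosensors, 10 min, 37°C. Protein at 50–200 nmol/L, 30°C, with GST alone as control. Association 15 min, dissociation 15 min; curves fitted 1:1 or 2:1; 3 independent experiments.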

GST-tagged Imp α1 ΔIBB = experiment: Bio-Layer Interferometry; format: binding, human
How it was run: as §1

Imp α4 [1] = experiment: Competition binding assay, Imp α4; parameters: species or system human; conditions: free N50 0-300 μmol/L, Jurkat lysate 1.5 mg/mL
How it was run: (§2)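 Unlabelled N50 (0, 10, 30, 100, 300 μmol/L) incubated overnight at 4°C with unstimulated Jurkat lysate at 1.5, 0.3 or 0.05 mg/mL total protein. Unbound importins then pulled down with biotinylated N50 on streptavidin beads and quantified by immunoblot. Bead-bound signal without competitor set to 100%; percentage remaining per concentration, mean±SD of 3 independent experiments.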

Imp α5 [2] = experiment: Importin binding; parameters: species or system human
How it was run: (§3)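 Biotinylated peptides (N-terminal biotin, 5-Gly spacer), 10 nmols, incubated overnight with whole-cell lysates of unstimulated Jurkat, HeLa S3 or EA.hy926 cells (Jurkat at 1.5 mg/mL total protein). Captured on streptavidin beads; immunoblotted for importins α1, α3, α4, α5, α7, β1, with GAPDH as nonspecific control. Binding strength judged from pulled-down versus lysate amount, alongside GAPDH-normalised importin abundance per cell type.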

Imp α7 = experiment: Importin binding; parameters: species or system human; conditions: biotinylated peptide, whole cell lysates, SA-bead pull-down, immunoblot
How it was run: as §3

Imp α1 [3] = experiment: Competition binding assay, Imp α1; parameters: species or system human; conditions: free N50 0-300 μmol/L, Jurkat lysate 1.5 mg/mL
How it was run: as §2

Imp α3 = experiment: Importin binding; parameters: species or system human; conditions: HeLa S3 lysate compared to other cell types
How it was run: as §3

Imp α1 [4] = experiment: Importin binding; parameters: species or system human
How it was run: as §3

Imp α5 [5] = experiment: Competition binding assay, Imp α5; parameters: species or system human; conditions: free N50 0-300 μmol/L, Jurkat lysate
How it was run: as §2

Imp α4 [6] = experiment: Importin binding; parameters: species or system human; conditions: Jurkat T cell lysate compared to HeLa S3 and EA.hy926
How it was run: as §3

Compound: CC[C@H](C)[C@H](NC(=O)[C@H]([C@@H](C)CC)N(C)C(C)=O)C(=O)N[C@H](C(=O)N[C@@H](CC(C)C)C(=O)[C@@]1(C)CO1)[C@@H](C)O [epoxomicin]
effect on turnover of IκBα (IκBα): drastically slowed turnover

Compound: IQLRKQKREQQLFKRRNVELI [AR7]
competition with native ARs of importins α (importins α): successfully competed with native ARs of all importins α, including its own

BLI response with Imp α5 (GST-tagged Imp α5 ΔIBB; biotinylated peptide immobilized, Imp α5 ΔIBB 200 nmol/L): at the background level
BLI response with Imp α1 (GST-tagged Imp α1 ΔIBB; biotinylated peptide immobilized, Imp α1 ΔIBB 200 nmol/L): at the background level
Compound: VQRDEQKLMP [N50M]

Compound: VQRKRQKLMP [N50]
inhibition of Imp α4 binding to immobilized N50, in words (Imp α4 [1]): slightly inhibited; also recorded: do not substantially inhibit binding
relative strength of interaction with Imp α5 (Imp α5 [2]; all 3 cell types (Jurkat, HeLa S3, EA.hy926)): similarly strong in all 3 cell types
relative amount of Imp α5 bound to biotinylated N50 (Imp α5 [2]; compared with any of the other detected proteins): strikingly higher than any of the other detected proteins
competition with native ARs of importins α (importins α): successfully competes
binding to Imp α5, in words (GST-tagged Imp α5 ΔIBB; BLI): specific, high‐affinity binding; also recorded: preferential and specific binding
maximum response with Imp α5 relative to maximum response with Imp α1 (GST-tagged Imp α5 ΔIBB; BLI, normalized by subtracting GST): more than 20 fold
binding to Imp α1, in words (GST-tagged Imp α1 ΔIBB; BLI): not Imp α1; also recorded: nonspecific; also recorded: low affinity
interaction with Imp α7 (Imp α7): inability to detect any interactions; also recorded: inaccessible to this peptide
inhibition of Imp α1 binding to immobilized N50, in words (Imp α1 [3]): slightly inhibited; also recorded: do not substantially inhibit binding
relative strength of interaction with Imp α3 (Imp α3): stronger
relative strength of interaction with Imp α1 (Imp α1 [4]; EA.hy926 lysate compared to Jurkat T cells): weaker
relative strength of interaction with Imp α1 (Imp α1 [4]; HeLa S3 lysate compared to Jurkat T cells): weaker
inhibition of Imp α5 binding to immobilized N50, in words (Imp α5 [5]): tightly controlled by unlabeled peptide in all lysate total protein concentrations; also recorded: concentration dependent
relative strength of interaction with Imp α4 (Imp α4 [6]): stronger
